The results in this text go back to ChEMBL document CHEMBL2176946, “An anthraquinone scaffold for putative, two-face Bim BH3 α-helix mimic” (J Med Chem, 2012).

The subject of one assay is K562. Nature of the assay: Cytotoxicity against human K562 cells by MTT assay. Format: functional, cell-based. On the technique in general: Tetrazolium dyes change colour on reduction, which living cells bring about.
The test system of a further assay is HEK293. In words: Cytotoxicity against human HEK293 cells by MTT assay. The assay is classed as cell-based.
Assay [1] concerns MCF7. Nature of the assay: Cytotoxicity against human MCF7 cells by MTT assay. The assay is classed as functional, cell-based.
The subject of assay [2] is MCF7. In words: Induction of necrosis in human MCF7 cells at 10 uM after 12 to 24 hrs by Annexin V-FITC/PI staining based flow cytometry. The assay is classed as functional, cell-based. Background: Flow cytometry measures light scatter and fluorescence of single cells or particles in a stream.
For assay [3], the target named is T1, Induced myeloid leukemia cell differentiation protein Mcl-1 (Homo sapiens, UniProt Q07820). Nature of the assay: Binding affinity to Mcl-1 in ABT737-resistant human Nalm-6 cells assessed as disruption of Mcl-1/Bak at 5 uM after 12 to 24 hrs by coimmunoprecipitation assay. The assay is classed as cell-based. Summed up:
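Nalm-6 cells (ABT737-resistant) incubated with 5 μM compound for 12 or 24 h. Total cell lysates immunoprecipitated with anti-Bcl-2 or anti-Mcl-1 antibody. Precipitates and lysates resolved by SDS-PAGE and Western blotted with anti-Bcl-2, anti-Bax, anti-Mcl-1 and anti-Bak antibodies.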

The nature of assay [4]: Cytotoxicity against human NCI-H1688 cells by MTT assay. Format: functional, cell-based.
For the next assay, the system named is U-937. In words: Cytotoxicity against human U937 cells by MTT assay. Format: functional, cell-based.
A further assay concerns SMMC-7721. In words: Cytotoxicity against human SMMC7721 cells by MTT assay. Format: functional, cell-based.
For a further assay, the system named is Nucleic Acid. In words: Induction of DNA damage in Escherichia coli pBR322 at 100 uM after 2 hrs by agarose gel electrophoresis. The assay is classed as functional.
Another assay has as its system HeLa. In words: Cytotoxicity against human HeLa cells by MTT assay. Format: functional, cell-based.
For assay [5], the system named is MCF7. Nature of the assay: Induction of apoptosis in human MCF7 cells at 10 uM after 12 to 24 hrs by Annexin V-FITC/PI staining based flow cytometry. The assay is classed as functional, cell-based.
Assay [6] deals with Apoptosis regulator Bcl-2 (Homo sapiens, UniProt P10415). In words: Binding affinity to Bcl-2 after 30 mins by florescence polarization assay. The method, boiled down:
(§1)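 Fluorescence polarization binding assay against Mcl-1 and Bcl-2 proteins.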

Assay [7] relates to MCF7. In words: Cytotoxicity against human MCF7 cells transfected with Bax/Bak shRNA assessed as cell viability after 48 hrs by MTT assay. Format: functional, cell-based. The method, boiled down: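 MCF-7 cells transfected with nonspecific shRNA or Bax/Bak shRNA, treated 48 h with graded doses of compound. Viability read by MTT assay.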
The target in assay [8] is T1, Induced myeloid leukemia cell differentiation protein Mcl-1. Nature of the assay: Binding affinity to Mcl-1 after 30 mins by florescence polarization assay. Summed up:
as §1

As usually defined, the IC50 is the concentration that gives 50% inhibition. Read a low IC50 as higher potency. Broadly, the Ki is a dissociation constant, usually derived from enzyme kinetics or from competition with a known ligand.

Active and inactive are the calls of the source. The calls are words filed in the database; no cut-off is given here.

Sequence of Apoptosis regulator Bcl-2 (P10415 whole entry): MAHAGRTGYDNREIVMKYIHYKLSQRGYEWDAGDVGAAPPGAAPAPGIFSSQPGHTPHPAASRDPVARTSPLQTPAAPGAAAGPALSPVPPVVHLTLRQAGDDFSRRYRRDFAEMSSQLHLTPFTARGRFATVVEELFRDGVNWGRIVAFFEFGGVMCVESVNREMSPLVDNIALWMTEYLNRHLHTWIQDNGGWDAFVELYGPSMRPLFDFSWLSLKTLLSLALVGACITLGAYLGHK
T1 sequence (Q07820 whole entry): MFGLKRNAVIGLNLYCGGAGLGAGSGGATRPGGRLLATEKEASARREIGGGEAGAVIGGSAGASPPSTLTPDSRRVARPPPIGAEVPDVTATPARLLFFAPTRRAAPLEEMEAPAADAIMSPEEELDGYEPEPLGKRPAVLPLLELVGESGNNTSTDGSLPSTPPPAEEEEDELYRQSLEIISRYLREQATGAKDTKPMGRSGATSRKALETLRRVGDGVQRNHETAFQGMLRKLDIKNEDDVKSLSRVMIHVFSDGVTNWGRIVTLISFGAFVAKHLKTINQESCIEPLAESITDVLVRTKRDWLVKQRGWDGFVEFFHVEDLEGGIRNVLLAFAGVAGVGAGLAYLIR

Turning to `CC(C)c1ccc(Sc2ccc3c(c2)C(=O)c2cc(O)c(O)cc2C3=O)cc1`, the IC50 in the assay with K562 came to 3250 nM; in the assay with HEK293, 50300 nM; with MCF7 [1] it was 6120 nM; in assay [4] it was 4370 nM; in the assay with U-937, 4060 nM; in the assay with SMMC-7721, 6850 nM. This compound showed a concentration for half-maximal inhibition (IC50) in the assay on HeLa of 5240 nM. Besides, the result with MCF7 [2], in the assay with Nucleic Acid and in the assay with MCF7 [7] was inactive. The result (in [3]; in the assay with MCF7 [5]) was Active. Also, the Ki in assay [6] turned out to be 24 nM; in assay [8], 13 nM.

On to `O=C1c2ccc(Br)cc2C(=O)c2cc(O)c(O)cc21`, for which the results for the Ki in [6] and in assay [8] were 132 nM and 107 nM, respectively.

Turning to `O=C1c2ccccc2C(=O)c2c1cc(O)c(O)c2O`, the Ki stood at 583 nM in [6] and 270 nM in assay [8].

`Cc1ccc(Sc2ccc3c(c2)C(=O)c2cc(O)c(O)cc2C3=O)cc1`: the Ki turned out to be 44 nM in [6] and 38 nM in assay [8].

As to `O=C1c2ccc(Sc3ccc(Br)cc3)cc2C(=O)c2cc(O)c(O)cc21`, the results for the Ki in [6] and in [8] were 87 nM and 56 nM, respectively.

Regarding `O=C1c2ccccc2C(=O)c2c1ccc(O)c2O` [ATHRAQUINONES A], the inhibition constant (Ki) was found to be 1150 nM in assay [6] and 1620 nM in [8].

Regarding `O=C1c2ccccc2C(=O)c2cc(O)c(O)cc21`, the values for the Ki in [6] and in assay [8] were 420 nM and 312 nM, respectively.

On to `O=C1c2ccc(Sc3ccccc3)cc2C(=O)c2cc(O)c(O)cc21`, for which the Ki in assay [6] was 71 nM; in [8] it was 53 nM.

Turning to `O=C1c2ccccc2C(=O)c2c(O)cc(O)cc21` [XANTHOPURPURIN], the Ki in assay [6] turned out to be 1700 nM; in [8], 2270 nM.
